Measurements as given in paper PMC11265520 (RSC Advances, 2024).
Read-outs that look alike come from different tables or passages of the source.

Assays:
Capan-1 = assay: Antiproliferative assay, Capan-1; format: cell-based; details: Homo sapiens, CAPAN-1, read-out: IC50 Capan-1
hCA XII = hCA XII (Homo sapiens, UniProt O43570); assay: Stopped flow CO2 hydrase assay, hCA XII; format: biochemical
HCT-116 = assay: Antiproliferative assay, HCT-116; format: cell-based; details: Homo sapiens, HCT-116, read-out: IC50 HCT-116
DND-41 = assay: Antiproliferative assay, DND-41; format: cell-based; details: Homo sapiens, DND41, read-out: IC50 DND-41
HL-60 = assay: Antiproliferative assay, HL-60; format: cell-based; details: Homo sapiens, HL-60, read-out: IC50 HL-60
NCI-H1975 = assay: Antiproliferative assay, NCI-H1975; format: cell-based; details: Homo sapiens, NCI-H1975, read-out: IC50 NCI-H1975
K562 = assay: Antiproliferative assay, K562; format: cell-based; details: Homo sapiens, K562, read-out: IC50 K562
Z138 = assay: Antiproliferative assay, Z138; format: cell-based; details: Homo sapiens, Z-138, read-out: IC50 Z138
LN229 = assay: Antiproliferative assay, LN229; format: cell-based; details: Homo sapiens, LN-229, read-out: IC50 LN229
hCA I = hCA I (Homo sapiens, UniProt P00915); assay: Stopped flow CO2 hydrase assay, hCA I; format: biochemical
Chain of hCA I (P00915 whole entry): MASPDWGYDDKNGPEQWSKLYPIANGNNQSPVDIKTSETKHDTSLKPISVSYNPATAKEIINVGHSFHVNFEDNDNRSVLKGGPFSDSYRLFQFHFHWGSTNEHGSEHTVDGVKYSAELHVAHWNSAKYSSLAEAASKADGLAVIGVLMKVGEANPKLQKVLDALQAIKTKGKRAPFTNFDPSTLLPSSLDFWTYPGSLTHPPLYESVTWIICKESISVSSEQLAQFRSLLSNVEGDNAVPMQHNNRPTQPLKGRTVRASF

[1] = tested on: breast cancer cells MCF-7; assay: MTT antiproliferative assay, MCF-7 under normoxia and hypoxia; format: cell-based, human; details: for IC50: Homo sapiens; for antiproliferative activity, in words: MCF-7, Table 3; for HCR, hypoxic cytotoxicity ratio: IC50(N)/IC50(H): MCF-7
How it was run: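 MTT assay on MCF-7 cells grown in high-glucose DMEM with 10% FBS, penicillin and streptomycin at 37 °C and 5% CO2. Cells were seeded at 40 000 per well, and test compound (10 mM DMSO stock) was added after 24 h; controls got solvent. Cells were kept under normoxia (21% O2) or hypoxia (1% O2). IC50 is mean ± S.D. of 3 experiments; HCR = IC50(N)/IC50(H).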

hCA IX = hCA IX (Homo sapiens, UniProt Q16790); assay: biochemical; format: biochemical
hCA II = hCA II (Homo sapiens, UniProt P00918); assay: Stopped flow CO2 hydrase assay, hCA II; format: biochemical
[2] = tested on: panel of tumor cell lines; assay: Antiproliferative activity over the panel of tumor cell lines; format: cell-based, human; details: for IC50: Homo sapiens
A431 skin cancer cells = assay: MTT assay, A431 cells in normoxia and hypoxia; format: cell-based; details: for IC50: Homo sapiens, A-431, 72 h
How it was run: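 A431 cells were cultured in high-glucose DMEM with 10% FBS and penicillin/streptomycin at 37 °C and 5% CO2, then seeded at 35 000 per well. After 24 h, test compound from a 10 mM DMSO stock was added, with solvent-only controls. Incubation lasted 72 h under normoxia or hypoxia (1% O2). Viability was read by MTT, with IC50 from the concentration-response curve.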

[3] = tested on: CA IX and cleaved PARP expression in A431 cells; assay: Immunoblotting of CA IX and cleaved PARP in A431 cells under hypoxia; format: cell-based; details: 24 h
How it was run: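 A431 cells grew 24 h, then received test compound or tirapazamine reference (30 μM) in fresh medium and were held 24 h in hypoxia; the control stayed in normoxia. Lysis buffer: Tris-HCl pH 7.5, Igepal, NaCl, EDTA, DTT, PMSF, orthovanadate, protease inhibitors. Protein was measured by Bradford. Blots: 10% reducing SDS-PAGE, nitrocellulose, milk/TBS-Tween block, primary antibodies overnight at 4 °C, GAPDH loading control, HRP anti-rabbit, ECL.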

[4] = read-out: IC50 range over the tested tumor cell lines

Chain of hCA XII (O43570 25-354): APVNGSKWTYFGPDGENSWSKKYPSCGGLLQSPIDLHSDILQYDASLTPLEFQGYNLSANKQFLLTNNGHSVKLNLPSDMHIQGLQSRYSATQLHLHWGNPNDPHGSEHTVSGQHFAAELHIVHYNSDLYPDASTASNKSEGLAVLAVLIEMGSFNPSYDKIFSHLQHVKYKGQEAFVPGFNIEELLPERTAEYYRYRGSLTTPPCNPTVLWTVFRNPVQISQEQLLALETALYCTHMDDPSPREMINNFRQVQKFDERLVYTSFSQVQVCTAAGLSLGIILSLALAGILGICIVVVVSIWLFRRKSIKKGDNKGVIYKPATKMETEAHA

Row | Ki (hCA XII) | IC50 (HCT-116) | IC50 (HL-60) | IC50 (NCI-H1975) | IC50 (K562) | Ki (hCA I) | IC50 ([1]; MCF7, read-out: IC50 H) | IC50 ([1]; MCF7, read-out: IC50 N) | Ki (hCA IX) | Ki (hCA II) | Structure (SMILES) | IC50 (Capan-1) | IC50 (DND-41) | IC50 (Z138) | IC50 (LN229) | HCR, hypoxic cytotoxicity ratio: IC50(N)/IC50(H) [1] | further results
1 | > 10000 nM | > 100 µM | > 100 µM | > 100 µM | > 100 µM | 38 ± 1.1 nM | > 25 µM | > 25 µM | > 10000 nM | 4.4 ± 0.2 nM | N#Cc1c(-c2ccco2)[n+]([O-])c2cc(S(N)(=O)=O)ccc2[n+]1[O-] [Compound 7c, 3-(Furan-2-yl)-6-sulfamoylquinoxaline-2-carbonitrile 1,4-dioxide] | > 100 µM | > 100 µM | > 100 µM | > 100 µM | – | activity against CA XII, in words (hCA XII): inactive; antiproliferative activity, in words [1]: complete loss of activity; activity against CA IX, in words (hCA IX): complete loss of activity
2 | – | – | – | – | – | – | 4.5 ± 1.1 µM | 24.2 ± 3.3 µM | – | – | Nc1n[n+]([O-])c2ccccc2[n+]1[O-] [TPZ, Tirapazamine, reference compound] | – | – | – | – | 5.4 | –
3 | 89 ± 7 nM | 47.9 ± 2.3 µM | 2.3 ± 0.1 µM | 19.9 ± 0.9 µM | 10.8 ± 0.5 µM | 49.1 ± 3 nM | 0.9 ± 0.3 µM | 3.5 ± 0.2 µM | 2400 ± 96 nM | 2.7 ± 0.2 nM | N#Cc1c(-c2ccccc2)[n+]([O-])c2cc(S(N)(=O)=O)ccc2[n+]1[O-] [Compound 7a, 3-Phenyl-6-sulfamoylquinoxaline-2-carbonitrile 1,4-dioxide] | 7.5 ± 0.4 µM | 0.8 ± 0.05 µM | 8.7 ± 0.4 µM | 38.8 ± 1.9 µM | 3.9 | –
4 | 178 ± 9 nM | 34.3 ± 1.7 µM | 2 ± 0.1 µM | 13.9 ± 0.7 µM | 29.7 ± 1.5 µM | 53.7 ± 1.5 nM | 0.8 ± 0.2 µM | 1.8 ± 0.2 µM | 429 ± 21 nM | 5.1 ± 0.3 nM | N#Cc1c(-c2ccc(Cl)cc2)[n+]([O-])c2cc(S(N)(=O)=O)ccc2[n+]1[O-] [Compound 7b, 3-(4-Chlorophenyl)-6-sulfamoylquinoxaline-2-carbonitrile 1,4-dioxide] | 1.8 ± 0.1 µM | 5.4 ± 0.3 µM | 2.5 ± 0.2 µM | 24 ± 1.2 µM | 2.2 | enhancement of cytotoxicity compared to unsubstituted analogue 7a ([2]; all tested cell lines except DND-41): 1.2 to 6.8 times
5 | 111 ± 9.7 nM | – | – | – | – | 60.7 ± 2.6 nM | 1.3 ± 0.3 µM | 4.8 ± 0.2 µM | > 10000 nM | 4.4 ± 0.1 nM | N#Cc1c(-c2ccccc2)[n+]([O-])c2ccc(S(N)(=O)=O)cc2[n+]1[O-] [Compound 8a, 3-Phenyl-7-sulfamoylquinoxaline-2-carbonitrile 1,4-dioxide] | – | – | – | – | 3.7 | –
6 | 133 ± 12 nM | – | – | – | – | 40.3 ± 3.1 nM | – | – | > 10000 nM | 5 ± 0.4 nM | N#Cc1c(-c2ccc(Cl)cc2)[n+]([O-])c2ccc(S(N)(=O)=O)cc2[n+]1[O-] [Compound 8b, 3-(4-Chlorophenyl)-7-sulfamoylquinoxaline-2-carbonitrile 1,4-dioxide] | – | – | – | – | – | –
7 | – | – | – | – | – | – | 2.8 ± 0.4 µM | 11.7 ± 1.2 µM | – | – | CC(=O)c1c(C)[n+]([O-])c2ccc(S(N)(=O)=O)cc2[n+]1[O-] [Compound 8g, 2-Acetyl-3-methyl-7-sulfamoylquinoxaline 1,4-dioxide] | – | – | – | – | 4.2 | –
8 | 56.4 ± 4 nM | 2.7 ± 0.1 µM | 32.6 ± 1.6 µM | 33.3 ± 1.7 µM | 26 ± 1.3 µM | 63 ± 3.1 nM | 4.3 ± 0.3 µM | 10.5 ± 1.2 µM | > 10000 nM | 8 ± 0.3 nM | CCOC(=O)c1c(C)[n+]([O-])c2cc(S(N)(=O)=O)ccc2[n+]1[O-] [Compound 7f, 2-(Ethoxycarbonyl)-3-methyl-6-sulfamoylquinoxaline 1,4-dioxide] | 1.7 ± 0.1 µM | 10.3 ± 0.5 µM | 3.3 ± 1.7 µM | 35.9 ± 1.8 µM | 2.4 | enhancement of tumor cell growth inhibition compared to compound 7e ([2]; Table 4 cell lines): 1.4–40 times; activity against CA IX, in words (hCA IX): did not exhibit any inhibitory activity
9 | 143 ± 11 nM | 1.3 ± 0.08 µM | 1.8 ± 0.1 µM | 1.9 ± 0.1 µM | 1.9 ± 0.2 µM | 51.5 ± 3.2 nM | 0.8 ± 0.05 µM | 1.1 ± 0.1 µM | > 10000 nM | 4.8 ± 0.3 nM | NS(=O)(=O)c1ccc2c(c1)[n+]([O-])c(C(F)(F)F)c(C(=O)c1ccccc1)[n+]2[O-] [Compound 7h, 2-Benzoyl-6-sulfamoyl-3-(trifluoromethyl)quinoxaline 1,4-dioxide] | 1.4 ± 0.07 µM | 2.1 ± 0.2 µM | 1.9 ± 0.1 µM | 1.4 ± 0.03 µM | 1.4 | IC50 [2, 4]: 1300 to 2100 nM; IC50 ([2]; read-out: IC50 range, all cell lines): 1100 to 2100 nM; higher activity compared to other analogs ([2]; against most tumor cells): 1.5–20 times
10 | 252 ± 14 nM | > 100 µM | 52.7 ± 2.6 µM | 47.4 ± 2.3 µM | 52.6 ± 2.1 µM | 42.4 ± 1.9 nM | 0.9 ± 0.06 µM | 4 ± 0.6 µM | 257 ± 14 nM | 5.4 ± 0.3 nM | CCOC(=O)c1c(-c2ccccc2)[n+]([O-])c2cc(S(N)(=O)=O)ccc2[n+]1[O-] [Compound 7e, 2-(Ethoxycarbonyl)-3-phenyl-6-sulfamoylquinoxaline 1,4-dioxide] | 6 ± 0.3 µM | 28.2 ± 1.4 µM | 15.3 ± 0.8 µM | 87 ± 4.3 µM | 4.7 | –
11 | – | – | – | – | – | – | 0.4 ± 0.03 µM | 0.3 ± 0.03 µM | – | – | COc1cccc2c1C(=O)c1c(O)c3c(c(O)c1C2=O)C[C@@](O)(C(=O)CO)C[C@@H]3O[C@H]1C[C@H](N)[C@H](O)[C@H](C)O1 [DOXO, doxorubicin, reference compound] | – | – | – | – | 0.7 | –
12 | – | > 100 µM | 72.4 ± 3.6 µM | > 100 µM | > 100 µM | – | > 25 µM | > 25 µM | – | – | N#Cc1c(-c2cccs2)[n+]([O-])c2cc(S(N)(=O)=O)ccc2[n+]1[O-] [Compound 7d, 6-Sulfamoyl-3-(thiophen-2-yl)quinoxaline-2-carbonitrile 1,4-dioxide] | > 100 µM | 44.8 ± 2.2 µM | > 100 µM | 98.8 ± 4.9 µM | – | Ki (hCA I; read-out: Ki hCA I, mean from three experiments, stopped flow CO2 hydrase assay): 41.7 ± 2 nM; antiproliferative activity, in words [1]: complete loss of activity; activity against CA IX, in words (hCA IX): complete loss of activity; Ki (hCA IX; read-out: Ki hCA IX, mean from three experiments, stopped flow CO2 hydrase assay): > 10000 nM; Ki (hCA II; read-out: Ki hCA II, mean from three experiments, stopped flow CO2 hydrase assay): 4.2 ± 0.1 nM
13 | – | 2.3 ± 0.1 µM | 0.7 ± 0.04 µM | 1.1 ± 0.1 µM | 1.2 ± 0.06 µM | – | – | – | – | – | COc1cc([C@@H]2c3cc4c(cc3[C@@H](O[C@@H]3O[C@@H]5CO[C@@H](C)O[C@H]5[C@H](O)[C@H]3O)[C@H]3COC(=O)[C@H]23)OCO4)cc(OC)c1O [Etoposide, etoposide, reference compound] | 0.13 ± 0.01 µM | 0.29 ± 0.01 µM | 0.3 ± 0.02 µM | 1.7 ± 0.1 µM | – | IC50 [2, 4]: 130 to 2300 nM

Row | Structure (SMILES) | Ki (hCA XII) | IC50 (HCT-116) | IC50 (HL-60) | IC50 (NCI-H1975) | IC50 (K562) | Ki (hCA I) | IC50 ([1]; MCF7, read-out: IC50 H) | IC50 ([1]; MCF7, read-out: IC50 N) | Ki (hCA IX) | Ki (hCA II) | IC50 (Capan-1) | IC50 (DND-41) | IC50 (Z138) | IC50 (LN229) | HCR, hypoxic cytotoxicity ratio: IC50(N)/IC50(H) [1] | further results
14 | CC(=O)c1c(C)[n+]([O-])c2cc(S(N)(=O)=O)ccc2[n+]1[O-] [Compound 7g, 2-Acetyl-3-methyl-6-sulfamoylquinoxaline 1,4-dioxide] | 240 ± 13 nM | 69.6 ± 3.5 µM | 85.9 ± 4.3 µM | 66.1 ± 3.3 µM | 94.8 ± 4.7 µM | 65.7 ± 2.4 nM | 6.9 ± 0.3 µM | 7.1 ± 0.2 µM | 42.2 ± 4 nM | 7.4 ± 0.2 nM | 38.3 ± 1.9 µM | 66.9 ± 3.3 µM | 44.3 ± 2.2 µM | > 100 µM | 1.1 | decrease in cell survival (A431 skin cancer cells; A431, 50 μM, normoxia, 72 h): approximately 40%; IC50 (A431 skin cancer cells; read-out: IC50 A431, hypoxia): ~11 µM; IC50 (A431 skin cancer cells; read-out: IC50 A431, normoxia): > 50 µM; decrease in activity compared to 2-ethoxycarbonyl analogue 7f ([2]; Table 4 cell lines): 2–25 fold; CA IX expression [3]: dose-dependent reduction in CA IX expression; cleaved PARP (marker of apoptosis) [3]: accumulation of cleaved PARP
